Experimental data from different studies.
Lines come from different studies, so protocols differ.
CNR1: Cannabinoid receptor 1 (CNR1, Homo sapiens, UniProt P21554)
TBXA2R: Thromboxane A2 receptor (TBXA2R, Homo sapiens, UniProt P21731)
PFF0160c: Dihydroorotate dehydrogenase (quinone), mitochondrial (PFF0160c, Plasmodium falciparum, UniProt Q08210)

Compound	target	effect on	action	method	notes	endpoint	result
CCC(CC)(NC(=O)c1ccc(C2CC2)c(Cc2ccc(F)cc2)n1)C(=O)NCCOCCOCCNC(=O)c1ccc2c(c1)C1(OC2=O)c2ccc(N(C)C)cc2[Si](C)(C)c2cc(N(C)C)ccc21	CNR1	ligand displacement	–	radioligand	cell membranes	Ki	462 nM
CNC(=O)c1ccc(-c2cnn3ccc(C(=O)N(C)c4ccc(Cl)c(C(=O)OC)c4)cc23)cc1	TBXA2R	cell-free assay	–	–	–	IC50	> 30000 nM
C=C1CC/C=C(\C)CC[C@@H]2[C@@H]1CC2(C)C	CNR1	ligand displacement	–	radioligand	–	Ki	> 10000 nM
COC(=O)c1cc(N(C)C(=O)c2ccn3ncc(-c4ccc(C(=O)O)cc4)c3c2)ccc1Cl	TBXA2R	cell-free assay	–	–	–	IC50	> 30000 nM
CCCCCc1cc(O)c2c(c1)OC(C)(CCC=C(C)C)C=C2 (stereo not shown)	CNR1	cell-free assay	–	–	–	Ki	> 1000 nM
Cc1c(Cc2ccc(C(F)(F)F)cc2)n[nH]c1C(=O)NC1CC1	PFF0160c	enzyme activity	inhibitor	–	–	IC50	> 30000 nM
O=C(N=Nc1c(O)n(CCCCCF)c2ccccc12)c1ccccc1	CNR1	β-arrestin recruitment	agonist	–	–	EC50	1820 nM
Cn1nc2c(=O)n(C3CC3)ncc2c1[C@](O)(c1ccc(C(F)(F)F)c(C#N)c1)C(F)(F)F	PFF0160c	enzyme activity	inhibitor	–	–	IC50	25.1 nM
C=C/C=C/CCN1CCC(O)(c2cccc(Br)c2)C1 (stereo not shown)	5-hydroxytryptamine receptor 2A (HTR2A, Homo sapiens, UniProt P28223)	calcium signal	antagonist	–	–	IC50	15900 nM
O=C(N=Nc1c(O)n(CC2CCCCC2)c2ccccc12)c1ccccc1	CNR1	ligand displacement	–	radioligand	cell membranes	Ki	70.8 nM
CCn1cc(C)c2c([C@@H](N)c3ccc(C(F)(F)F)nc3)n(C)nc2c1=O	PFF0160c	enzyme activity	inhibitor	–	–	IC50	1000 nM
C=CCCCn1c(O)c(N=NC(=O)c2ccccc2)c2ccccc21	CNR1	ligand displacement	–	radioligand	cell membranes	Ki	1660 nM
CC[C@@](O)(c1cnc(C(F)(F)F)c(Cl)c1)c1c2ccn(C3CC3)c(=O)c2nn1C	PFF0160c	enzyme activity	inhibitor	–	–	IC50	12.6 nM
